# Bioassay records from PubChem.
# mIAP inh – inhibitors of mouse IAP, primary screen, biochemical, luminescence, uHTS; inhibition, % at 10 µM; intestinal alkaline phosphatase [Mus musculus]; AID 2806, 2010; 0.2% of 330,000 active; purified mouse IAP, CDP-Star luminescence, 30 min;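 active = inhibition of at least 40% at 10 µM in the primary screen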
# bIAP inh – bovine intestinal alkaline phosphatase inhibitors, primary screen, selectivity assay for TNAP inhibitor project, biochemical, bovine IAP, CDP-star luminescence | alkaline phosphatase, intestinal [Bos taurus] | purified bovine IAP, 30 min | inhibition, % at 20 µM | 190,000 tested, under 10 active;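 active = over 50% inhibition of intestinal alkaline phosphatase at 20 µM in the single-dose screen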
#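 test system = bovine IAP enzyme | medium = DEA buffer 100 mM, pH 9.8, with MgCl2 1.0 mM, ZnCl2 0.02 mM | detection = luminescence | dosing = single compound dose of 20 µM, 2% DMSO final | incubation = 30 min reaction at room temperature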
# hIAP activ – human IAP activators, primary screen, biochemical, luminescence, uHTS; Intestinal-type alkaline phosphatase (Homo sapiens), P09923; purified human IAP, CDP-Star luminescence, 30 min; active compounds read high; 1 = vehicle-only enzyme, 0 = enzyme-free background; activation factor at 10 µM; 0.16% of 330,000 active;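 active = activation factor of the enzyme at least 2-fold when tested at 20 µM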
# Target sequence (P09923 whole entry, looked up): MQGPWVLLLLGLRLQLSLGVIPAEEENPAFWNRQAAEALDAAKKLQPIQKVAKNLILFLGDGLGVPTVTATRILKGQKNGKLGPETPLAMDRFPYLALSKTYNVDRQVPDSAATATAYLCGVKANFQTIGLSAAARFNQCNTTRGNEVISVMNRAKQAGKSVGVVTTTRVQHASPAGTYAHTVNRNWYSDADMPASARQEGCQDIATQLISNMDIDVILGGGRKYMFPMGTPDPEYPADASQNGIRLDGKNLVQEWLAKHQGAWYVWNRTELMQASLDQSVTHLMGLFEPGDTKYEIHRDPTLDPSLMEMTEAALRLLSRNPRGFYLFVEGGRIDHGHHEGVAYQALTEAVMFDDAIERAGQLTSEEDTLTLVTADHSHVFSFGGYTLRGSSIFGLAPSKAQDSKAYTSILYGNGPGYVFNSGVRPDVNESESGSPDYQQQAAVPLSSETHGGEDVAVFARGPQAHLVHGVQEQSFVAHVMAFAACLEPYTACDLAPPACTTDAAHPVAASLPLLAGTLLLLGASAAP
# hIAP inh – human IAP inhibitors, primary screen, biochemical, luminescence, uHTS. purified IAP, CDP-Star luminescence, 30 min. Intestinal-type alkaline phosphatase (Homo sapiens), P09923. 0.12% of 330,000 active. inhibition, % at 10 µM. AID 2544, 2010;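 active = inhibition reaching a set limit with compound at 10 µM in the primary screen, cut at about 35% in these data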
# bIAP activator – bovine intestinal alkaline phosphatase activators, primary screen, biochemical, bovine IAP, CDP-star luminescence; activation factor at 20 µM; purified bovine IAP, 30 min; active compounds read high; fold of DMSO-control signal, blank-subtracted; alkaline phosphatase, intestinal [Bos taurus]; 0.17% of 200,000 active;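 active = activation factor of 2 or more at 20 µM, a signal rise over negative controls twice the positive control's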
# mIAP act – activators of mouse IAP, primary screen, biochemical, luminescence, uHTS | intestinal alkaline phosphatase [Mus musculus] | muIAP, CDP-Star luminescence, 30 min; active compounds read high; 1 = vehicle-only enzyme signal, 0 = enzyme-free wells | activation factor at 10 µM | 0.24% of 330,000 active | AID 2805, 2010;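 active = activation factor of at least 2 at 20 µM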
#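 System: mouse IAP enzyme. Reagent: CDP-Star chemiluminescent phosphatase substrate. Benchmarks: DMSO wells, no-enzyme wells. Times: 30 min enzyme-substrate-compound incubation at room temperature. Detection: luminescence from enzymatic CDP-Star hydrolysis. Doses: test compounds delivered from DMSO solution.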
# Numbers stand for hits; . = inactive; / = not tested or not shown. Only some compounds are listed: those with a hit (about 0.79% of all), similar ones and a draw of the others.
SMILES,mIAP inh,bIAP inh,hIAP activ,hIAP inh,bIAP activator,mIAP act
Cc1ccc(S(=O)(=O)N2CCN(CC(=O)NC3CCCc4ccccc43)CC2)c(C)c1 (stereo unspecified),.,.,.,.,56,.
Cc1cc(C)c(S(=O)(=O)Nc2ccc(O)c(Sc3ncn[nH]3)c2)c(C)c1,68.8,.,.,.,.,.
NS(=O)(=O)c1ccc(NC(=O)COc2cccc3ccccc23)cc1,.,/,.,.,/,.
Cc1ccc(C)c2c1N(Cc1ccccc1)C(=O)C21OCCO1,.,/,.,.,/,.
COc1ccccc1NS(=O)(=O)c1cccc(NC(=O)Nc2cccc(Cl)c2)c1,.,.,.,.,.,2.2
O=C1/C(=C/c2cccc([N+](=O)[O-])c2)Oc2cc(O)ccc21,.,/,.,.,/,.
O=C(Nc1nc(-c2ccc(Cl)cc2)cs1)NC1CCCCC1,.,.,.,.,.,3.7
COc1cc(NC(=O)C2CCC(CNc3c(N4CCC(C)CC4)c(=O)c3=O)CC2)cc(OC)c1 (stereo unspecified),.,.,.,.,.,.
Cc1nnc(NC(=O)Nc2cccc(Cl)c2)s1,.,.,.,.,.,.
COc1ccc(NC(=O)c2ccc3c(=O)n(Cc4ccco4)c(=S)[nH]c3c2)c(OC)c1,45,.,.,.,.,.
COc1cc(/C=N/N=C2/C(=O)Nc3ccccc32)ccc1O,.,.,.,.,.,.
COC(=O)c1cccc(NC(=O)Nc2ccc(Cl)c(Cl)c2)c1,.,.,.,.,.,3.04
S=C(NCCN(C1CCCCC1)C1CCCC1)Nc1cccc(Cl)c1,.,/,.,.,/,2
O=C(O)C1CCC(CNS(=O)(=O)c2ccccc2)CC1 (stereo unspecified),.,/,.,.,/,.
Cc1cc(NC(=O)CSc2cn(CC(=O)N(C(C)C)C(C)C)c3ccccc23)no1,.,/,.,.,/,.
CC(c1ccccc1)N1CCn2c(nc3cc(NC(=O)NC4CCCCC4)ccc32)C1 (stereo unspecified),/,.,/,/,2.5,/
COC(=O)Cc1ccc(NC(=S)NCCSc2ccc(C)cc2)cc1,.,.,.,.,.,.
COCc1ccc(CN2CCC(n3nccc3NC(=O)CCCc3ccccc3)CC2)o1,.,/,.,.,/,.
CCOc1ccc(CN2CCC(Cc3ccccc3)CC2)cc1,.,/,.,.,/,.
CC(COc1ccccc1Cc1ccccc1)N1CCCCC1 (stereo unspecified),.,/,.,40,/,.
CN(Cc1ccccc1)C(=O)COC(=O)COc1ccc(C#N)cc1,.,/,.,.,/,.
CCOC(=O)c1ccc(NC(=S)NCCc2ccccc2F)cc1,.,.,.,.,.,2.24
S=C(c1ccc(N2CCCC2)c(Br)c1)N1CCCCC1,.,.,.,.,.,.
C[C@@H]1CN([C@@H](C)CO)C(=O)Cc2cc(NC(=O)Nc3cccc4ccccc34)ccc2O[C@@H]1CN(C)S(C)(=O)=O,.,/,.,.,/,2.27
Cc1cc(-c2nn(-c3ccccc3F)cc2CNCCc2cnc[nH]2)c(C)s1,.,.,.,.,3,.
SMILES,mIAP inh,bIAP inh,hIAP activ,hIAP inh,bIAP activator,mIAP act
COc1ccc(S(=O)(=O)NCC2CCCO2)cc1NC(=O)c1ccccc1F (stereo unspecified),.,/,.,.,/,.
c1ccc(Cn2nnnc2CN2CCN(Cc3ccc4c(c3)OCO4)CC2)cc1,.,.,.,.,.,.
O=C(/C=C/c1ccc([N+](=O)[O-])cc1)NCc1cccs1,.,.,.,.,4.9,.
S=C(NCc1cccc(Cl)c1)NC1CCCCC1,.,.,.,.,.,2.5
CC(Sc1nnc(-c2ccco2)o1)C(=O)Nc1ccc(OC(F)F)cc1 (stereo unspecified),51,/,.,.,/,.
CC1CCN(CCc2nc3cc(NC(=O)NC4CCCCC4)ccc3n2C)CC1,.,.,.,.,2.5,.
CC(C)(C)c1ccc(NC(=O)Nc2ccc(OCC(=O)N3CCOCC3)cc2)cc1,.,.,.,.,.,2.1
O=C(NCCCn1ccnc1)c1cn(-c2ccccc2)nc1-c1ccc(F)cc1,.,.,.,.,2.2,.
CN(C)c1ccc(CN(C(=O)c2ccccc2Br)C2CCS(=O)(=O)C2)cc1 (stereo unspecified),.,/,.,.,/,.
Cc1ccc(SCC(=O)Nc2ccc(N3CCN(C)CC3)c(F)c2)c(C)c1,42.3,.,.,.,.,.
COc1cc(CNCc2ccccn2)ccc1OCc1ccc(Cl)cc1Cl,.,.,.,.,2.7,.
CCn1ccnc1CNCc1cn(-c2cc(C)ccc2C)nc1-c1ccccc1,.,.,.,.,2.7,.
CC1(c2ccc(OC(F)F)cc2)NC(=O)N(CC(=O)NCCC2=CCCCC2)C1=O (stereo unspecified),.,/,.,.,/,.
CC(C)c1ccc(NC(=O)C(c2ccc3c(c2)OCO3)N2CCN(C(=O)c3ccco3)CC2)cc1 (stereo unspecified),.,.,.,.,.,2.07
O=c1c(O[C@H]2O[C@@H](CO)[C@H](O)[C@@H](O)[C@@H]2O)c(-c2ccc(O)cc2)oc2cc(O)cc(O)c12,.,/,.,.,/,.
Cc1csc(NC(=O)Nc2cccc(Cl)c2)n1,.,.,.,.,2.2,.
CCCCNC(=O)c1cn(CC)c2ccc(S(=O)(=O)N3CCCC3)cc2c1=O,.,/,.,.,/,.
CC(c1ccccc1)N1CCn2c(nc3cc(NC(=O)c4cccs4)ccc32)C1 (stereo unspecified),.,.,.,.,.,.
COc1cccc(NS(=O)(=O)c2cn(C)c(=O)n(C)c2=O)c1,.,.,.,.,5.1,.
CCC(C)[C@H](NC(=O)N1CCn2c1nc1ccccc12)C(=O)NCCc1ccc(OC)c(OC)c1 (stereo partly specified),.,/,.,.,/,.
COCCN(C(=O)COC(=O)CCC(=O)c1cccs1)c1c(N)n(Cc2ccccc2)c(=O)[nH]c1=O,.,/,.,.,/,.
COc1cccc(NC(=O)NCCCSC2CCCCC2)c1,.,.,.,.,.,2.3
COc1ccc(N2CCN(C(=O)CCC(=O)NNc3nc4ccccc4c4nc(C)nn34)CC2)cc1,.,/,.,.,/,.
Cc1nc2ccccc2c(=O)n1CCc1ccc(O)cc1,.,/,.,.,/,.
CCN(CC)C(=O)CSc1nnc(CSc2ncccn2)n1C,.,/,.,.,/,.
Cc1ccccc1CN1[C@@H](C(C)C)COCCS1(=O)=O,.,/,.,.,/,.
CC(C)(C)Cc1nnc(NC(=O)CCc2ccccc2)s1,.,/,.,.,/,.
Cc1cc(C)nc(/N=C(\N)Nc2ccc(-c3ccccc3)cc2)n1,.,.,.,.,3.7,.
